In ChEMBL document CHEMBL4020840, “Synthesis and Biological Evaluation of Selenium-Containing 4-Anilinoquinazoline Derivatives as Novel Antimitotic Agents” (J Med Chem, 2018):
pIC50: −log10 of the molar value.

Tests used:
[1] = test system: A549; experiment: Induction of apoptosis in human A549 cells assessed as early apoptotic cells at 2 nM after 48 hrs by Annexin V-FITC/propidium iodide staining based flow cytometry (reference value: 1.48%); format: functional
[2] = test system: A549; experiment: Induction of apoptosis in human A549 cells assessed as live cells at 2 nM after 24 hrs by Annexin V-FITC/propidium iodide staining based flow cytometry (reference value: 98.84%); format: functional
[3] = test system: HCT-116; experiment: Growth inhibition of human HCT116 cells after 48 hrs by MTT assay; format: functional, cell-based; settings: HCT-116, 48 h
Outline: (§1)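 MTT assay: log-phase cells plated at 5 × 10³/well for 24 h, then exposed to a range of test concentrations for 48 h. MTT (5 mg/mL) added for 4 h, formazan dissolved in DMSO, absorbance read at 570 nm. IC50 is the concentration giving 50% growth inhibition, from dose-response curves; at least three independent experiments, mean ± SE.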

[4] = test system: RKO; experiment: Growth inhibition of human RKO cells after 48 hrs by MTT assay; format: functional, cell-based; outline: as §1
[5] = test system: L02; experiment: Antiproliferative activity against human LO2 cells after 48 hrs by MTT assay; format: cell-based; settings: L02, 48 h; outline: as §1
[6] = test system: A549; experiment: Induction of apoptosis in human A549 cells assessed as necrotic cells at 4 nM after 24 hrs by Annexin V-FITC/propidium iodide staining based flow cytometry (reference value: 0.10%); format: functional
[7] = test system: A549; experiment: Induction of apoptosis in human A549 cells assessed as live cells at 4 nM after 24 hrs by Annexin V-FITC/propidium iodide staining based flow cytometry (reference value: 98.84%); format: functional
[8] = test system: A549; experiment: Induction of apoptosis in human A549 cells assessed as late apoptotic cells at 4 nM after 24 hrs by Annexin V-FITC/propidium iodide staining based flow cytometry (reference value: 0.08%); format: functional
[9] = test system: A549; experiment: Growth inhibition of human A549 cells after 48 hrs by MTT assay; format: functional, cell-based; settings: A549, 48 h
[10] = test system: A549; experiment: Induction of apoptosis in human A549 cells assessed as early apoptotic cells at 2 nM after 24 hrs by Annexin V-FITC/propidium iodide staining based flow cytometry (reference value: 0.98%); format: functional
[11] = test system: BJ; experiment: Antiproliferative activity against human BJ cells after 48 hrs by MTT assay; format: cell-based; outline: as §1
[12] = test system: MCF7; experiment: Antiproliferative activity against human MCF7 cells after 48 hrs by MTT assay; format: functional, cell-based; settings: MCF7, 48 h; outline: as §1

C[Se]c1ccc(N(C)c2nc(C)nc3ccccc23)cc1
Activity [1]: 26.51%
Activity [2]: 78.97%
pIC50 [3]: 8.52
pIC50 [4]: 8.40
pIC50 [5]: 7.72
Activity [6]: 2.28%
Activity [7]: 64.86%
Activity [8]: 6.35%
pIC50 [9]: 8.70
Activity [10]: 16.35%
pIC50 [11]: 7.72
pIC50 [12]: 8.00
